Bioassay records: PubChem, several laboratories
M18AAP inhibitor = PfM18AAP inhibitors, malaria aminopeptidase, primary screen, biochemical, QFRET, recombinant enzyme. M18 aspartyl aminopeptidase (Plasmodium falciparum 3D7). H-Glu-NHMec fluorogenic cleavage. inhibition, % at 7.35 µM. hit rate 1.2% among 290,000. AID 1822, 2009;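 active = inhibition above the campaign mean inhibition over all tested compounds plus 3 SD, cut at about 28% in these data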;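 note: 0% = plate median of test compound wells and 100% = 2 mM ZnCl2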
FAS TE block = FAS thioesterase domain inhibitors, primary screen, biochemical, fluorescence intensity, uHTS. inhibition, % at 15 µM. recombinant FAS-TE, OMFH fluorogenic substrate, fluorescence endpoint. AID 602261, 2012. Fatty acid synthase (Homo sapiens), P49327. hit rate 0.67% among 360,000;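 active = compounds whose normalised, plate-corrected inhibition of enzyme fluorescence in the single-dose primary screen is 50% or more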;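 note: 0% = DMSO with enzyme and 100% = substrate without enzyme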
ALR inh = inhibitors of human ALR sulfhydryl oxidase, primary screen, biochemical, H2O2 detection, HRP-luminol luminescence, single point | AID 485317, 2010 | inhibition, % (concentration not given with the values) | FAD-linked sulfhydryl oxidase ALR (Homo sapiens), P55789 | hit rate 3.8% among 290,000 | purified ALR, DTT oxidation;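 active = mean replicate inhibition above about 79%, with every replicate also reaching it, limit read from the data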
HDAC3 inh = HDAC3 deacetylase inhibitors, primary screen, biochemical, fluorescence, cell-free homogeneous; hit rate 0.15% among 320,000; inhibition, % at 8.3 µM; recombinant HDAC3, fluorogenic peptide/trypsin coupled; in the data active = inhibition above about 26%, passing the limit was not always enough
UCH37 inh = inhibitors of human UCH37 deubiquitinase, primary screen, biochemical, Ub-AMC cleavage, fluorescence. hit rate 0.33% among 330,000. inhibition, % (concentration not given with the values). purified proteasome/UCH37. AID 588478, 2011. Ubiquitin carboxyl-terminal hydrolase isozyme L5 (Homo sapiens), Q9Y5K5;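 active = mean inhibition over replicate wells above about 20%, limit read from the data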;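 note: 0% = compound-free wells with enzyme and 100% = wells lacking proteasome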
Target sequence (Q9Y5K5 whole entry, looked up): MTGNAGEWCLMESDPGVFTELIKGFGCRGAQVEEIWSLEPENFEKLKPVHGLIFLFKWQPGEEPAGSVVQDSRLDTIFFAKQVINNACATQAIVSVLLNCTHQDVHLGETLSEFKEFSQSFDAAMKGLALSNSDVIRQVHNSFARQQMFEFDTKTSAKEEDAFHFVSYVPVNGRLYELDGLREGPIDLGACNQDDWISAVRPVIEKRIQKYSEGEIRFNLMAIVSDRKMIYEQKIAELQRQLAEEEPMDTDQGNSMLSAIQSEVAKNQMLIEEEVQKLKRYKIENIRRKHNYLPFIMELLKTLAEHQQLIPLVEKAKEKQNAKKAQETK
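Signal – fluorescence, ex 355 nm, em 460 nm · System – Proteasome-bound UCH37 · Input – 0.15 nM proteasome as dispensed · Timing – 30 min preincubation with enzyme, 25 min cleavage at room temperature · Read-out basis – percent inhibition of cleavage signal versus uninhibited and no-proteasome wells · Medium – Tris-HCl pH 7.4 with ATP-MgCl2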
Rtt109 Vps75 = inhibitors of C. albicans Rtt109/Vps75 HAT, primary screen, biochemical, ThioGlo CoA-SH fluorescence, plate reader. inhibition, % at 34.9 µM. Histone acetyltransferase RTT109 (Candida albicans (strain SC5314 / ATCC MYA-2876)), …. purified Rtt109/Vps75, 4 h. hit rate 0.16% among 330,000;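 active = inhibition of at least 50% in every replicate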
Target sequence (Q5AAJ8 whole entry, looked up): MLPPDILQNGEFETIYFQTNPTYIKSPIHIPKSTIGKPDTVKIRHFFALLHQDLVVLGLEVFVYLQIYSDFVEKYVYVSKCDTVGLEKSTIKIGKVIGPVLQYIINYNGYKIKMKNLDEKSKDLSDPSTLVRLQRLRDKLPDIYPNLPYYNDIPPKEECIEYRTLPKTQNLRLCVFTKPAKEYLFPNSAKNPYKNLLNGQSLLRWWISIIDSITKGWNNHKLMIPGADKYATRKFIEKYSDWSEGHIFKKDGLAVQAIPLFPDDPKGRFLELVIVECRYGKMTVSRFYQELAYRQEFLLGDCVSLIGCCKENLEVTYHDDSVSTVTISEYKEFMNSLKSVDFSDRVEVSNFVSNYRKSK
Numbers without * were called inactive; ? = inconclusive; nt = not tested or not shown. Sampled rows, rich in hits. Any-hit rate of the full collection: about 4.6%.

SMILES | M18AAP inhibitor | FAS TE block | ALR inh | HDAC3 inh | UCH37 inh | Rtt109 Vps75
CCOC(=O)N1CCC(NC(=O)CS(=O)Cc2nc(-c3ccc(Cl)cc3)oc2C)CC1 (centres undefined) | -17 | 0 | 99* | -1 | 1 | 1
Cc1cccc(CSc2ncnc3ccccc23)c1 | -2 | 27 | -14 | 2 | 2 | 4
CC(=NNc1nc2ccccc2c(=O)n1O)c1ccco1 | nt | nt | nt | nt | 8 | nt
N#CCCn1cc(C=NNC(=O)c2ccncc2)c(-c2ccccc2)n1 | nt | nt | nt | nt | 5 | nt
Nc1ccc(C(=O)OCc2csc(-c3ccccc3)n2)cc1[N+](=O)[O-] | 2 | -3 | 99* | 3 | nt | nt
CC(=NNc1nc2ccccc2[nH]1)c1ccc2c(c1)OCCO2 | nt | nt | nt | nt | 0 | nt
O=C1CCN(N=Nc2cccc(Cl)c2)N1 | 31* | nt | 11 | 0 | nt | nt
CCN(CC)CCn1c2c(c(SCC(=O)Nc3cccc4ccccc34)nc1=O)CCC2 | nt | -9 | 97* | 6 | 4 | -3
O=C(NC(=S)Nc1ccc(Oc2ccccc2)cc1)c1ccc(Cl)cc1 | -13 | 29 | -14 | 1 | 3 | 55*
Cc1csc(NC(=O)C2C3C=CC(O3)C2C(=O)O)n1 (centres undefined) | 3 | -10 | 98* | 0 | 2 | 3
Cc1ccc(N2CCN(C(=S)c3ccc(-c4cccc([N+](=O)[O-])c4)o3)CC2)cc1 | 30* | 34 | nt | 3 | nt | -6
CC(CC(C)C)=NOc1nc(C)cc(C)n1 | nt | nt | nt | nt | 1 | nt
CCn1c(C)nc2cc(C(=O)NNC(=S)Nc3ccc(Cl)cc3)ccc21 | -1 | 1 | 87* | 4 | 0 | 11
COCCNC(=O)Cn1cc(C(=S)N2CCCCC2)c2ccccc21 | 1 | -2 | -14 | -2 | 3 | -1
COc1ccc2c(c1)c(C(=O)NN=Cc1ccc(Cl)cc1)c(C)n2C | nt | nt | nt | nt | 0 | nt
CCOc1ccccc1CNC(=O)C1CCN(c2nn3c(=O)cc(C)nc3s2)CC1 | -12 | -8 | 8 | -2 | 3 | 15
CN(C)c1ccc(CNC(=O)C2CCN(S(=O)(=O)c3ccc4c(c3)CCCC(=O)N4)CC2)cc1 | 8 | -11 | 98* | 1 | 3 | -13
COc1ccc(/C=N/N2CCOCC2)cc1O | 5 | -16 | 98* | 2 | nt | -3
Cc1cc(O)c(C=Nc2ccc(N3CCOCC3)cc2)c(C)c1Cl | -28 | -37 | 60 | -5 | 4 | 2
CC(C)c1nnc(NC(=O)c2nc(S(=O)(=O)Cc3ccccc3)ncc2Cl)s1 | -12 | 1 | 98* | nt | nt | ?
CCn1c(C)nc2cc(C(=O)N/N=C/c3ccc(O)cc3)ccc21 | 5 | -4 | 99* | 4 | nt | -9
CCCCCCCCn1cnc2c(N)c(C)c(C)cc21 | 2 | 14 | 48 | 18 | 2 | ?
Cc1ccc(CSc2nc3c(c(SCC(=O)O)n2)CCCC3)cc1 | -12 | -2 | 97* | ? | 2 | 12
CC(=O)C(=NNc1cccc(Cl)c1)Sc1cccc2cccnc12 | nt | nt | nt | nt | 7 | nt
Cc1ccc(/C=C/C(=O)c2ccccc(=O)c2O)cc1C | 18 | 8 | 96* | 12 | 1 | -9
SMILES | M18AAP inhibitor | FAS TE block | ALR inh | HDAC3 inh | UCH37 inh | Rtt109 Vps75
Cc1cc[n+](CC[n+]2ccc(C)cc2)cc1 | nt | -12 | -6 | -12 | -1 | 5
Cc1cc(N/N=C/c2ccc(O)cc2O)c2ccccc2n1 | 12 | -2 | 97* | -8 | nt | -10
CC(=NNC(=O)Cc1cccn1C)c1ccccc1 | nt | nt | nt | nt | 2 | nt
Cc1n[nH]c(=O)c2c(NC(=O)CSc3nn(-c4ccccc4)c(=S)s3)oc(C)c12 | nt | -11 | 99* | 13 | 8 | 4
CC(=NNC(=S)NCc1ccccc1)c1cccs1 | nt | nt | nt | nt | 3 | nt
O=C(CC=NOCc1c(Cl)cccc1Cl)c1ccccc1 | nt | nt | nt | nt | 7 | nt
O=C(NN=Cc1cccc([N+](=O)[O-])c1)C1CC(=O)N(c2ccc(Br)cc2)C1 (centres undefined) | nt | nt | nt | nt | 2 | nt
S=c1[nH]nc(-c2ccco2)n1-c1ccc(Cl)cc1 | 30* | 1 | 59 | 8 | 5 | 5
CC(Cn1cnc([N+](=O)[O-])n1)=NNC(=O)c1cccnc1 | nt | nt | nt | nt | 1 | nt
NC(=O)c1cc2cc(Cl)ccc2oc1=Nc1cccc(C(F)(F)F)c1 | 2 | 0 | 91* | -4 | 1 | 2
O=c1cc(CO)oc(C(Nc2ccccn2)c2ccc(C(F)(F)F)cc2)c1O (centres undefined) | -3 | 6 | 5 | 2 | 1 | 0
O=C(CC1SC(N2CCCC2)=NC1=O)Nc1ccc(C(=O)Nc2ncccc2O)cc1 (centres undefined) | nt | -8 | 14 | 94* | 5 | -4
Cc1ccc(-c2ccc(C=Nn3cnnc3)o2)cc1Cl | nt | nt | nt | nt | -20 | nt
O=C(NC1CCCCCCC1)C1CCCN(S(=O)(=O)c2cnc[nH]2)C1 (centres undefined) | 5 | -9 | 95* | 0 | 8 | 1
Nc1ccccc1Nc1c(F)c(F)nc(F)c1Cl | -4 | 0 | 98* | 1 | 2 | 0
O=C(O)Cc1sc(Nc2ccc(F)cc2)nc1-c1cccs1 | 29* | 0 | 41 | 1 | -1 | -1
Cc1cnc(NC(=O)c2cccs2)s1 | 2 | -4 | 4 | 5 | 5 | nt
Cc1ccc(N(C)S(=O)(=O)c2cccc(C(=O)Nc3nnc(C4CC4)s3)c2)cc1 | -3 | 1 | 95* | 5 | -1 | -9
Oc1ccc(Br)cc1C=NN1CCN(Cc2ccccc2)CC1 | nt | nt | nt | nt | 7 | nt
CC(=O)c1ccc(NC(=S)NCCc2ccc(S(N)(=O)=O)cc2)cc1 | 0 | -2 | 26 | -2 | nt | 6
COCC(=O)NN=Cc1cccc(OC)c1OC/C=C/c1ccccc1 | nt | nt | nt | nt | 1 | nt
COc1cccc(/C=C2\SC(=S)N(NS(=O)(=O)c3ccccc3)C2=O)c1OC | 5 | 2 | 97* | 13 | 19 | 0
C/C(C=NNc1nc2ccccc2[nH]1)=C\c1ccccc1 | nt | nt | nt | nt | -10 | nt
O=C1CSC(c2cccnc2)N1C1CCCCC1 (centres undefined) | -13 | -11 | 1 | -2 | 4 | 4
Nc1nnc(N2CCCCCC2)s1 | 0 | -9 | 66 | 5 | 2 | 0
SMILES | M18AAP inhibitor | FAS TE block | ALR inh | HDAC3 inh | UCH37 inh | Rtt109 Vps75
CCOc1cc(C(=O)NN=Cc2cn(-c3ccccc3)nc2-c2cc3ccccc3o2)cc(OCC)c1OCC | nt | nt | nt | nt | -12 | nt
CC(NC(=O)c1ccco1)C(c1cccs1)N1CCN(c2ccccc2)CC1 (centres undefined) | -1 | 3 | 98* | nt | 0 | -3
COc1cc([N+](=O)[O-])cc(C=NNC(=O)Cn2nc(C)cc2C)c1O | nt | nt | nt | nt | 14 | nt
COc1cc(/C=N/NC(=O)c2ccc(Cn3cc([N+](=O)[O-])cn3)o2)cc(Br)c1O | 6 | 6 | 96* | 2 | nt | 13
CCN(CC)c1ccc(/C=N/NC(=O)c2cccc(S(=O)(=O)N3CCOCC3)c2)cc1 | 4 | 2 | 6 | -8 | nt | -6
N#C/C(=C\c1cccc(Br)c1)C(=O)N1CCCCC1 | 30* | 34 | 11 | -5 | 1 | 2
Cc1cc(O)c(C(C[N+](=O)[O-])c2ccc(Cl)cc2Cl)c(=O)o1 (centres undefined) | 6 | -6 | 8 | 0 | 4 | 56*
C=CCN1C(=O)/C(=C/c2ccc(OC)cc2)SC1=Nc1nccs1 | nt | nt | nt | nt | -5 | nt
